Data taken from ChEMBL document CHEMBL2346664, “Synthesis, characterization and in vitro anticancer evaluation of novel 1,2,4-triazolin-3-one derivatives” (2013).

Experiments:
Assay type in all cases: functional
[1] = test system: HOP-62; assay: Growth inhibition of human HOP62 cells assessed as cell growth at 10 uM after 48 hrs by sulforhodamine B assay; settings: HOP-62, 48 h, read-out: Activity
Method in brief: (§1)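 NCI-60 primary single-dose screen at 10^-5 M, 48 h continuous exposure. Adherent cells were fixed with cold TCA (10% final) and suspension cells with 16% final TCA, then stained with 0.4% SRB in 1% acetic acid. Bound dye was solubilized in 10 mM Tris base and read at 515 nm. Output is growth percent relative to untreated controls, and GI% is 100 minus growth percent.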

[2] = test system: NCI-H460; assay: Growth inhibition of human NCI-H460 cells assessed as cell growth at 10 uM after 48 hrs by sulforhodamine B assay; settings: NCI-H460, 48 h
Method in brief: (§2)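 NCI-60 single-dose screen at 10^-5 M. Cells plated at 5,000–40,000/well by doubling time and grown 24 h at 37 °C, 5% CO2, then drug added from DMSO stock for 48 h continuous exposure. Adherent cells fixed with cold TCA (final 10%), suspension cells with 16% TCA. SRB stain read at 515 nm. Reported as growth percent relative to untreated controls and time-zero plates.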

[3] = test system: OVCAR-3; assay: Growth inhibition of human OVCAR3 cells assessed as cell growth at 10 uM after 48 hrs by sulforhodamine B assay; settings: OVCAR-3, 48 h, read-out: Activity; method in brief: as §2
[4] = test system: CCRF-CEM; assay: Growth inhibition of human CCRF-CEM cells assessed as cell growth at 10 uM after 48 hrs by sulforhodamine B assay; settings: read-out: Activity
Method in brief: (§3)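 NCI-60 primary screen at a single dose of 10^-5 M. Output is mean growth percent of treated cells relative to untreated controls, where values between 0 and 100 indicate growth inhibition and values below 0 indicate cytotoxicity. Cells were plated 24 h before drug, incubated 48 h at 37 °C, 5% CO2, and stained with SRB after TCA fixation. Suspension cells were fixed with 80% TCA (16% final).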

[5] = test system: DU-145; assay: Growth inhibition of human DU145 cells assessed as cell growth at 10 uM after 48 hrs by sulforhodamine B assay; settings: DU-145, 48 h, read-out: Activity; method in brief: as §1
[6] = test system: BT-549; assay: Growth inhibition of human BT549 cells assessed as cell growth at 10 uM after 48 hrs by sulforhodamine B assay; settings: BT-549, 48 h, read-out: Activity; method in brief: as §3
[7] = test system: TK-10; assay: Growth inhibition of human TK10 cells assessed as cell growth at 10 uM after 48 hrs by sulforhodamine B assay; settings: TK-10, 48 h, read-out: Activity; method in brief: as §2
[8] = test system: HCT-116; assay: Growth inhibition of human HCT116 cells assessed as cell growth at 10 uM after 48 hrs by sulforhodamine B assay; settings: HCT-116, 48 h, read-out: Activity; method in brief: as §1
[9] = test system: MDA-MB-435; assay: Growth inhibition of human MDA-MB-435 cells assessed as cell growth at 10 uM after 48 hrs by sulforhodamine B assay; settings: MDA-MB-435, 48 h, read-out: Activity; method in brief: as §1
[10] = test system: LOX IMVI; assay: Growth inhibition of human LOXIMVI cells assessed as cell growth at 10 uM after 48 hrs by sulforhodamine B assay; settings: read-out: Activity; method in brief: as §1
[11] = test system: HT-29; assay: Growth inhibition of human HT-29 cells assessed as cell growth at 10 uM after 48 hrs by sulforhodamine B assay; settings: HT-29, 48 h, read-out: Activity; method in brief: as §1
[12] = test system: MCF7; assay: Growth inhibition of human MCF7 cells assessed as cell growth at 10 uM after 48 hrs by sulforhodamine B assay; settings: MCF7, 48 h, read-out: Activity; method in brief: as §1
[13] = test system: SNB-75; assay: Growth inhibition of human SNB75 cells assessed as cell growth at 10 uM after 48 hrs by sulforhodamine B assay; settings: SNB-75, 48 h, read-out: Activity; method in brief: as §2
[14] = test system: HCT-15; assay: Growth inhibition of human HCT15 cells assessed as cell growth at 10 uM after 48 hrs by sulforhodamine B assay; settings: HCT-15, 48 h, read-out: Activity; method in brief: as §1
[15] = test system: UO-31; assay: Growth inhibition of human UO31 cells assessed as cell growth at 10 uM after 48 hrs by sulforhodamine B assay; settings: UO-31, 48 h, read-out: Activity; method in brief: as §2
[16] = test system: NCI-H226; assay: Growth inhibition of human NCI-H226 cells assessed as cell growth at 10 uM after 48 hrs by sulforhodamine B assay; settings: NCI-H226, 48 h, read-out: Activity; method in brief: as §1
[17] = test system: RPMI-8226; assay: Growth inhibition of human RPMI8226 cells assessed as cell growth at 10 uM after 48 hrs by sulforhodamine B assay; settings: RPMI-8226, 48 h, read-out: Activity; method in brief: as §2
[18] = test system: KM12; assay: Growth inhibition of human KM12 cells assessed as cell growth at 10 uM after 48 hrs by sulforhodamine B assay; settings: KM12, 48 h, read-out: Activity; method in brief: as §1
[19] = test system: OVCAR-4; assay: Growth inhibition of human OVCAR4 cells assessed as cell growth at 10 uM after 48 hrs by sulforhodamine B assay; settings: OVCAR-4, 48 h, read-out: Activity; method in brief: as §2
[20] = test system: UACC-62; assay: Growth inhibition of human UACC62 cells assessed as cell growth at 10 uM after 48 hrs by sulforhodamine B assay; settings: UACC-62, 48 h, read-out: Activity; method in brief: as §2
[21] = test system: NCI-H23; assay: Growth inhibition of human NCI-H23 cells assessed as cell growth at 10 uM after 48 hrs by sulforhodamine B assay; settings: NCI-H23, 48 h, read-out: Activity; method in brief: as §1
[22] = test system: HL-60(TB); assay: Growth inhibition of human HL-60(TB) cells assessed as cell growth at 10 uM after 48 hrs by sulforhodamine B assay; settings: HL-60, 48 h, read-out: Activity
Method in brief: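 NCI DTP single high-dose primary screen at 10^-5 M across 60 human tumour lines. Growth percent of treated cells is taken relative to untreated controls: values of 0–100 indicate growth inhibition and values below 0 indicate cytotoxicity. Both growth percent and percentage growth inhibition are reported.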

[23] = test system: SR; assay: Growth inhibition of human SR cells assessed as cell growth at 10 uM after 48 hrs by sulforhodamine B assay; settings: read-out: Activity; method in brief: as §2
[24] = test system: UACC-257; assay: Growth inhibition of human UACC257 cells assessed as cell growth at 10 uM after 48 hrs by sulforhodamine B assay; settings: UACC-257, 48 h, read-out: Activity; method in brief: as §2
[25] = test system: Malme-3M; assay: Growth inhibition of human MALME-3M cells assessed as cell growth at 10 uM after 48 hrs by sulforhodamine B assay; settings: read-out: Activity; method in brief: as §1
[26] = test system: U-251; assay: Growth inhibition of human U251 cells assessed as cell growth at 10 uM after 48 hrs by sulforhodamine B assay; settings: U-251, 48 h, read-out: Activity; method in brief: as §2
[27] = test system: SF-268; assay: Growth inhibition of human SF268 cells assessed as cell growth at 10 uM after 48 hrs by sulforhodamine B assay; settings: SF-268, 48 h, read-out: Activity; method in brief: as §2
[28] = test system: NCI-H322M; assay: Growth inhibition of human NCI-H322M cells assessed as cell growth at 10 uM after 48 hrs by sulforhodamine B assay; settings: read-out: Activity; method in brief: as §2
[29] = Growth inhibition of human NCI-ADR-RES cells assessed as cell growth at 10 uM after 48 hrs by sulforhodamine B assay; settings: read-out: Activity; method in brief: as §1
[30] = test system: A549; assay: Growth inhibition of human A549 cells assessed as cell growth at 10 uM after 48 hrs by sulforhodamine B assay; settings: A549, 48 h, read-out: Activity; method in brief: as §3

SMILES	growth at 10 µM [1]	growth at 10 µM [3]	growth at 10 µM [4]	growth at 10 µM [5]	growth at 10 µM [6]	growth at 10 µM [7]	growth at 10 µM [8]	growth at 10 µM [9]	growth at 10 µM [10]	growth at 10 µM [11]	growth at 10 µM [12]	growth at 10 µM [13]	growth at 10 µM [14]	growth at 10 µM [15]	growth at 10 µM [16]	growth at 10 µM [17]	growth at 10 µM [18]	growth at 10 µM [19]	growth at 10 µM [20]	growth at 10 µM [21]	also measured
Cc1nn(-c2ccc(Cl)cc2)c(=O)n1CCN1CCOCC1	33.8%	79.2%	63.2%	78.5%	61.5%	64.4%	29.5%	84.9%	81.6%	104%	73.4%	7.65%	74.2%	66%	79.4%	83.1%	81.3%	93.4%	82.8%	64.5%	growth at 10 µM ([2]; read-out: Activity): 41.8%; growth at 10 µM [22]: 105%; growth at 10 µM [23]: 95.3%; growth at 10 µM [24]: 73.4%; growth at 10 µM [25]: 59.1%; growth at 10 µM [26]: 42.9%; growth at 10 µM [27]: 48.4%; growth at 10 µM [28]: 92.2%; growth at 10 µM [29]: 75.9%; growth at 10 µM [30]: 56.4%
Cc1cc(=O)oc2cc(OCCn3c(C)nn(-c4ccc(Cl)cc4)c3=O)ccc12	27.4%	14.8%	13.4%	21.6%	56.7%	59.6%	15.1%	-38.5%	48%	0.7%	15.8%	20.4%	17.7%	42.8%	50.1%	31%	31.4%	67.1%	43.3%	45.8%	inhibition of growth at 10 µM ([2]; read-out: GI): 17.2%; growth at 10 µM [22]: -5.7%; growth at 10 µM [23]: 21.2%; growth at 10 µM [24]: 22.5%; growth at 10 µM [25]: 32.9%; growth at 10 µM [26]: 31.4%; growth at 10 µM [27]: 50.3%; growth at 10 µM [28]: 58.7%; growth at 10 µM [29]: 24.7%; growth at 10 µM [30]: 30.2%
